Screening results: PubChem, The Scripps Research Institute Molecular Screening Center
Sampled rows, rich in hits. Any-hit rate of the full collection: about 1%.
Fam108B counter = mouse Fam108B serine hydrolase inhibitors, primary screen, counter-screen for RBBP9 inhibitor project, biochemical, fluorescence polarization; recombinant Fam108B, FP-Rh probe fluorescence polarization; inhibition, % at 9.51 µM; 300,000 compounds, 0.33% hits; AID 1947, 2009;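 active = inhibition above the screen mean inhibition plus 3 SD, computed separately per campaign, cut at about 18% in these data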;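 note: inhibitors lower polarization as less probe binds the enzyme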
LYPLA2 counter = LYPLA2 inhibitors, primary screen, counter-screen for PME1 inhibitor project, biochemical, fluorescence polarization, FP-Rh probe ABPP; Acyl-protein thioesterase 2 (Homo sapiens), O95372; recombinant LYPLA2; inhibition, % at 5.9 µM; 320,000 compounds, 0.38% hits;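 active = inhibition above the screen-wide mean plus 3 SD, limit set per campaign, cut at about 26% in these data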;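 note: 0% = LYPLA2 with DMSO and 100% = wells lacking LYPLA2 enzyme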
procasp7 counter = procaspase-7 activators, primary screen, counter-screen for procaspase-3 activator project, biochemical, absorbance, HTS, human; Caspase-7 (Homo sapiens), P55210; recombinant procaspase-7, Ac-DEVD-pNA absorbance 405 nm; D23A/D198A/D206A triple mutant, cannot self-cleave; scale: DMSO 0, 5 µM enzyme 100; activation, % at 8.5 µM; 330,000 compounds, 0.093% hits;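 active = percent activation above the screen-wide mean plus 3 SD, cut at about 25% in these data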
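Assay system: Uncleavable procaspase-7 mutant enzyme / Input: 2 µM procaspase-7 mutant as dispensed / Dosing: single nominal 8.5 µM compound dose, 0.8% DMSO final / Timing: 1 h enzyme–compound preincubation and 2 h substrate reaction, both 25 °C / Detection: p-Nitroaniline absorbance at 405 nm, read at 0 and 120 min / Replication: singlicate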
procasp3 activ = activators of human procaspase-3 D3A mutant, primary screen, biochemical, absorbance, PC-3 D3A mutant, single concentration; Caspase-3 (Homo sapiens), P42574; recombinant procaspase-3 D3A, Ac-DEVD-pNA absorbance 405 nm; activation, % at 8.5 µM; 330,000 compounds, 0.11% hits;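 active = activation above the mean of all tested compounds plus 3 SD, cut at about 21% in these data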;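 note: 0% = DMSO alone and 100% = DMSO wells spiked with extra 5 µM PC-3 D3A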
Target sequence (P42574 whole entry D9A/D28A/D175A): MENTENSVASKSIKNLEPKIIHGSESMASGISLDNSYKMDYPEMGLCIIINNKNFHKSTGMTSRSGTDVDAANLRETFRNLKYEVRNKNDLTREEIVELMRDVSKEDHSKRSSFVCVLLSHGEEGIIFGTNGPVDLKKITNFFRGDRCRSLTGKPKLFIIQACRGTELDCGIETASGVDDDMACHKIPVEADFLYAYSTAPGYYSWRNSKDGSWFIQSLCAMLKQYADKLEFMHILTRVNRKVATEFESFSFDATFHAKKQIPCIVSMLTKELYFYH
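System: Procaspase-3 D3A mutant. Medium: Zinc-free 300 mM NaCl, 50 mM HEPES, 0.01% Triton X-100. Schedule: 1 h preincubation plus 2 h reaction at 25 °C. Measured by: 405 nm absorbance of p-nitroaniline, reads at 0 and 120 min. Read-out: percent activation relative to control range.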
LYPLA1 inh = LYPLA1 inhibitors, primary screen, counter-screen for PME1 inhibitor project, biochemical, fluorescence polarization, FP-Rh probe ABPP | Acyl-protein thioesterase 1 (Homo sapiens), O75608 | recombinant LYPLA1 | inhibition, % at 5.9 µM | 320,000 compounds, 0.16% hits;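 active = inhibition above the mean of all tested compounds plus 3 SD, set per campaign, cut at about 14% in these data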;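 note: inhibitors block serine hydrolase probe labeling of LYPLA1 so polarization falls; 0% = enzyme with DMSO and 100% = wells lacking LYPLA1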
PME-1 inh = PME-1 inhibitors via competitive probe labeling, primary screen, biochemical, fluorescence polarization, FP-Rh probe, HTS; Protein phosphatase methylesterase 1 (Homo sapiens), Q9Y570; recombinant PME-1; inhibition, % at 5.9 µM; 320,000 compounds, 0.53% hits; AID 2130, 2009;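 active = inhibition above the campaign mean of all compounds plus 3 SD, cut at about 26% in these data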;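 note: competitive labeling of PME-1 active site by serine hydrolase directed probe; 0% = PME-1 with DMSO and 100% = wells lacking PME-1 enzyme; inhibitors block probe labeling so polarization falls and inhibition rises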
Target sequence (Q9Y570 whole entry, looked up): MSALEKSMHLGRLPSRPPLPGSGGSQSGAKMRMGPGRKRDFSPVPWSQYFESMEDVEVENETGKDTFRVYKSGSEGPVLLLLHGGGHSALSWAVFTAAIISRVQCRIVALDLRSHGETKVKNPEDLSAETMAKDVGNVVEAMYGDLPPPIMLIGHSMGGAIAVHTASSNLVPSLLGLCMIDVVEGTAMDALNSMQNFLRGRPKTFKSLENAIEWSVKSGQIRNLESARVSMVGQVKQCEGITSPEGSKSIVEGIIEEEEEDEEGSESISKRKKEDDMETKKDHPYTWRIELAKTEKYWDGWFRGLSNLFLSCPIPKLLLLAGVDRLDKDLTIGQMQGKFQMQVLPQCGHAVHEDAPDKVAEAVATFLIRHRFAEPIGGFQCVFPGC
Fam108b inh conf = mouse Fam108b serine hydrolase inhibitors, confirmation, counter-screen for RBBP9 inhibitor project, biochemical, fluorescence polarization, triplicate; shares compounds with Fam108B counter; recombinant Fam108b, FP-Rh probe fluorescence polarization; inhibition, % at 9.51 µM; 930 compounds, 44% hits;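 active = inhibition above a limit from the primary screen, the mean over all compounds plus 3 SD, cut at about 19% in these data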;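 note: 0% = median of active Fam108b wells and 100% = catalytically dead S170A mutant; inhibitors free the probe so polarization falls as inhibition rises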
Fam108b inh = inhibition of mouse Fam108b by HTS hits, late-stage follow-up, biochemical, gel-based ABPP, soluble recombinant form. AID 588649, 2011. fluorophosphonate probe. 260 compounds, 44% hits. shares compounds with Fam108B counter. inhibition, % at 20 µM; in the data active = inhibition above about 40%
LYPLA1 confirm = LYPLA1 inhibitors, retest, confirmation, counter-screen for PME1 inhibitor project, biochemical, fluorescence polarization, FP-Rh probe ABPP; shares compounds with LYPLA1 inh; recombinant LYPLA1; inhibition, % at 5.9 µM; 480 compounds, 69% hits; AID 2233, 2010;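 active = mean inhibition across replicates above the hit cutoff set in the primary screen, cut at about 15% in these data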;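 note: loss of FP-Rh probe labeling of LYPLA1 seen as lower polarization; 0% = LYPLA1 with DMSO and 100% = wells lacking LYPLA1 enzyme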
LYPLA2 conf = LYPLA2 inhibitors, retest, confirmation, counter-screen for PME1 inhibitor project, biochemical, fluorescence polarization, FP-Rh probe ABPP; shares compounds with LYPLA2 counter; recombinant LYPLA2; inhibition, % at 5.9 µM; 1,100 compounds, 72% hits; AID 2232, 2010;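 active = mean inhibition across replicates above the hit cutoff set in the primary screen, cut at about 26% in these data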;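 note: blocked labeling of the enzyme by serine hydrolase FP-Rh probe lowers polarization; 0% = enzyme with DMSO and 100% = wells lacking LYPLA2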
proCasp7 act trip = procaspase-7 activators, counter-screen for procaspase-3 activator project, biochemical, absorbance, triplicate, human; shares compounds with procasp3 activ; recombinant procaspase-7, Ac-DEVD-pNA absorbance; asp23/198/206-to-Ala mutant, cannot self-cleave; activation, % at 8.5 µM; 210 tested, under 10 active; AID 488941, 2010;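 active = mean activation above a set limit taken from an earlier procaspase-7 screen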;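 note: 0% = DMSO wells and 100% = DMSO plus 5 µM procaspase-7 enzyme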
procasp3 conf = activators of human procaspase-3 D3A mutant, confirmation, biochemical, absorbance, PC-3 D3A mutant, triplicate; recombinant PC-3 D3A, Ac-DEVD-pNA absorbance 405 nm; 100% is higher-enzyme control; shares compounds with procasp3 activ; activation, % at 8.5 µM; 210 compounds, 10% hits;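 active = mean activation above a set limit carried over from the earlier primary screen, cut at about 22% in these data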
PC3 dual counter = procaspase-3 activators, counter-screen for dual procaspase-3/7 activator project, biochemical, absorbance, PC-3 D3A mutant, human; shares compounds with procasp7 counter; recombinant PC-3 D3A, Ac-DEVD-pNA absorbance 405 nm; aspartates 9, 28, 175 changed to alanine; 100% = enzyme control; activation, % at 8.5 µM; 290 tested, under 10 active;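 active = mean percent activation across triplicates above a set limit taken from the earlier primary procaspase-3 screen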;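 note: 0% = DMSO wells and 100% = DMSO wells with 5 µM added PC-3 D3A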
Procasp7 act = activation of procaspase-7 enzyme – biochemical, absorbance, human, dual procaspase-3/-7 activator project, confirmation | shares compounds with procasp7 counter | recombinant procaspase-7, Ac-DEVD-pNA absorbance 405 nm; D23A/D198A/D206A mutant that cannot self-cleave | activation, % at 8.5 µM | 290 tested, under 10 active | AID 493115, 2011;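 active = mean activation above a set limit carried over from the earlier primary screen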;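 note: 0% = DMSO only and 100% = DMSO with added 5 µM PC-7 enzyme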
* hit, by the source's call; . = not tested or not shown.

SMILES	Fam108B counter	LYPLA2 counter	procasp7 counter	procasp3 activ	LYPLA1 inh	PME-1 inh	Fam108b inh conf	LYPLA1 confirm	others
O=C(NC1CCCC1)c1sc(=S)n2c1[nH]c(=O)c1ccccc12	16	-5	-4	2	2	8	.	.
O=C(COC(=O)c1ccccc1O)NCCc1c[nH]c2ccccc12	.	.	7	2	.	.	.	.
CCCCNCc1ccc(OCc2ccc(Cl)nc2)c(OC)c1	1	10	4	-3	15*	-3	.	3
CCN(CC)c1ccc(/C=N/NC(=O)c2cccc(S(=O)(=O)Nc3ccccc3OC)c2)c(O)c1	58*	4	23	39*	-7	45*	7	.	proCasp7 act trip=15;procasp3 conf=20
O=S(=O)(O)c1cccc2cccc(Nc3ccccc3)c12	8	1	-1	7	-3	9	.	.
COc1cc(C(C)=O)ccc1O	0	2	-6	9	1	1	.	.
O=C1CN(C(=O)COC(=O)CNS(=O)(=O)/C=C/c2ccccc2)c2ccccc2N1	0	3	-5	3	2	5	.	.
CCc1nnc(NC(=O)c2c(-c3ccccc3)noc2C)s1	-4	2	-11	2	2	-8	.	.
O=C1c2cnc3ncnn3c2CC2c3ccccc3CCN12 (stereo not given)	2	2	3	-4	0	2	.	.
Nc1cc(=O)[nH]c(SCC(=O)Nc2ccc(Cl)c(Cl)c2)n1	4	-1	11	0	15*	-13	.	21*
C[C@]12c3[nH]c4ccccc4c3CCN1C(=O)C(CC(=O)NCCc1ccccn1)C[C@@H]2C(=O)N1CCOCC1 (stereo not given in full)	.	.	6	8	.	.	.	.
CC(C)CC1NC(=O)c2ccc(Cl)cc2-n2c1nc1ccc(Cl)cc1c2=O (stereo not given)	.	.	-1	10	.	.	.	.
COc1ccc2c(c1)CCc1c(C(=O)N3CCOCC3)noc1-2	-3	-3	-5	1	0	0	.	.
COc1ccc(/C=C2/Sc3ccc(C(=O)NCCCN4CCOCC4)cc3NC2=O)cc1OC	-4	7	-10	-10	37*	15	.	67*
O=C(Nc1ccncc1)c1ccc2c(c1)C(=O)N(C1CCCCC1)C2=O	-1	52*	-4	0	26*	-9	.	31*
CN1C(=O)NC(c2ccccc2[N+](=O)[O-])C2=C1CCCC2=O (stereo not given)	68*	94*	12	0	73*	84*	24*	28*	LYPLA2 conf=74*
Cn1nc(-c2ccccn2)nc2c(=O)n(C)c(=O)nc1-2	62*	90*	-15	-11	92*	36*	86*	89*	Fam108b inh=0;LYPLA2 conf=92*
Cc1cccc(-n2c(O)c(C=Nc3cccc(O)c3)c3ccccc3c2=O)n1	7	-3	-12	-7	3	2	.	.
Oc1ccccc1-c1nc2c3ccccc3c3ccccc3c2[nH]1	44*	36*	9	-9	6	38*	53*	.	Fam108b inh=90*;LYPLA2 conf=14
CN(C)c1ccc(-c2ccc3c(=O)c4ccccc4n(C)c3c2)cn1	0	2	-1	-1	-1	-1	.	.
Nc1ccccc1Nc1nc2ccccc2[nH]1	3	5	-3	8	2	2	.	.
COc1ccc(C2C3=C(CC(C)(C)CC3=O)Nc3c2c(=O)[nH]c(=O)n3Cc2ccccc2)cc1 (stereo not given)	21*	-2	29*	12	7	-4	22*	.	PC3 dual counter=-30;Procasp7 act=-34
Cc1ccc(S(=O)(=O)/N=C2/C=C(Sc3ncn[nH]3)C(=O)c3ccccc32)cc1	80*	47*	-35	-33	6	46*	65*	.	LYPLA2 conf=57*
